What was measured:
Type in all cases: functional
Candida albicans [1] = experiment: Antimicrobial activity against azole-resistant Candida albicans isolate CA10 assessed as growth at 0.125 ug/ml cotreated with 0.063 ug/ml calcineurin signaling inhibitor Tacrolimus after 48 hrs by microdilution checkboard technique relative to control; design: scale not given: the % may be the effect or the level left
Summary of the method: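 Checkerboard microdilution in MOPS-buffered RPMI 1640 (pH 7.0, 2% dextrose). Final ranges: azole 0.125–128 μg/ml (FLC) or 0.008–8 μg/ml (ITR, VRC), tacrolimus 0.002–0.125 μg/ml; solvent 1% in single-drug wells. Inoculum 2.5 × 10^3 CFU/ml, 35°C, 48 h. Growth % = background-subtracted OD492 of each well / drug-free well. Triplicate on different days.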

Candida albicans [2] = experiment: Antimicrobial activity against azole-resistant Candida albicans isolate CA10 assessed as growth at 64 ug/ml co-treated with 0.002 ug/ml calcineurin signaling inhibitor tacrolimus after 48 hrs by microdilution checkboard technique relative to control; design: scale not given: the % may be the effect or the level left
Summary of the method: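 CA10 in RPMI 1640 with 2% dextrose and 0.165 M MOPS, pH 7.0. Checkerboard used twofold dilutions, with azole alone in row H and the drug-free growth control in well H1. Final inoculum was 2.5 × 10^3 CFU/ml, incubated 35°C for 48 h, with OD read at 492 nm. Growth % = background-subtracted well OD / drug-free well OD. Run in triplicate on different days.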

Candida albicans [3] = experiment: Antimicrobial activity against azole-susceptible Candida albicans isolate CA8 co-treated with calcineurin signaling inhibitor tacrolimus after 48 hrs by microdilution checkerboard technique; conditions: isolate CA8, 48 h
Summary of the method: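 Checkerboard microdilution in MOPS-buffered RPMI 1640 (pH 7.0, 2% dextrose) with 2.5 × 10^3 CFU/ml for 48 h at 35°C. Final FK506 was 0.002–0.125 μg/ml. Azole finals were FLC 0.125–128 μg/ml, and ITR and VRC 0.008–8 μg/ml. MIC80 is an 80% OD492 decrease vs drug-free control. Interaction was scored by FICI (synergy ≤0.5, antagonism >4) and by ΔE from triplicates.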

SMILES: OC(Cn1cncn1)(Cn1cncn1)c1ccc(F)cc1F [FLUCONAZOLE]
- Activity (Candida albicans [1]): 27%
- Activity (Candida albicans [2]): 28%
- MIC (Candida albicans [3]): 66 µg/mL
